Experimental data published in ChEMBL document CHEMBL5649170, “Sustained microglial depletion with CSF1R inhibitor impairs parenchymal plaque development in an Alzheimer's disease model” (Nat Commun, 2019).
Activity calls are given as the source filed them. The calls are words filed in the database; no cut-off is given here.

Legend:
[1] = test system: Mus musculus; assay: Antialzheimer activity in 5XFAD mouse assessed as amyloidbeta42 level in detergent soluble thalamus fraction measured per microgram protein at 1200 ppm administered as rodent chow starting from 1.5 months and measured after 7 months by ELISA (reference value: 0 to 0.271 pg); type: functional; conditions: route po, time 5.5 months, 4015 h
How it was run: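 PLX5622 at 1200 ppm in chow given to 5xFAD mice from 1.5 months to 4 or 7 months of age; cortex and thalamus homogenized in TPER (detergent-soluble), pellets re-homogenized in 70% formic acid and spun 100,000 g, 1 h, 4 °C (insoluble); protein by Bradford/Lowry; Aβ species measured by Meso Scale electrochemiluminescence immunoassay, normalized to protein; n = 7–8 per group at 7 months.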

[2] = Permeability in human Caco-2 cells; type: ADME, cell-based; conditions: read-out: permeability
[3] = Dissociation constant, pKa of compound; type: physicochemical
[4] = Inhibition of BCR-KIT (unknown origin) expressed in mouse BaF3 cells assessed as inhibition of IL3 dependent cell proliferation incubated for 3 days by ATPlite 1step Luminescence Assay reagent based assay; conditions: Homo sapiens, BaF3, 72 h
[5] = target: cAMP-dependent protein kinase catalytic subunit PRKX (Homo sapiens, UniProt P51817); assay: Inhibition of PRKX (unknown origin)
Sequence of cAMP-dependent protein kinase catalytic subunit PRKX (P51817 whole entry): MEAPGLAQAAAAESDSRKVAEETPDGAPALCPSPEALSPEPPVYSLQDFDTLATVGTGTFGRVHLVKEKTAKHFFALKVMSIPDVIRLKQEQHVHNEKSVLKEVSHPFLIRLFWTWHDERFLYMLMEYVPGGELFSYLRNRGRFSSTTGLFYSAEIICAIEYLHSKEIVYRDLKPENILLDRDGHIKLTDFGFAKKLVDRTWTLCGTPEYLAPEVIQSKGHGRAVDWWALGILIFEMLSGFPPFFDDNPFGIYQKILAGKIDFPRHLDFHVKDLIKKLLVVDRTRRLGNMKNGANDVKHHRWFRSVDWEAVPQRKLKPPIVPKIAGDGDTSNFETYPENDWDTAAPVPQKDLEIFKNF

[6] = Octanol to water partition coefficient, logD of the compound; type: physicochemical
[7] = target: T1, Macrophage colony-stimulating factor 1 receptor (Mus musculus) (UniProt P09581); assay: In vivo inhibition of CSF1R in wildtype mouse assessed as number of Iba1 positive cells per FOV in somatosensory cortex at 1200 ppm administered as rodent chow starting from 1.5 months to 4 months followed by compound removal and measured after 1 months by immunolabelling based confocal microscopic analysis (reference value: 304 to 351); type: functional; conditions: route po, time 2.5 months
T1 sequence (whole entry): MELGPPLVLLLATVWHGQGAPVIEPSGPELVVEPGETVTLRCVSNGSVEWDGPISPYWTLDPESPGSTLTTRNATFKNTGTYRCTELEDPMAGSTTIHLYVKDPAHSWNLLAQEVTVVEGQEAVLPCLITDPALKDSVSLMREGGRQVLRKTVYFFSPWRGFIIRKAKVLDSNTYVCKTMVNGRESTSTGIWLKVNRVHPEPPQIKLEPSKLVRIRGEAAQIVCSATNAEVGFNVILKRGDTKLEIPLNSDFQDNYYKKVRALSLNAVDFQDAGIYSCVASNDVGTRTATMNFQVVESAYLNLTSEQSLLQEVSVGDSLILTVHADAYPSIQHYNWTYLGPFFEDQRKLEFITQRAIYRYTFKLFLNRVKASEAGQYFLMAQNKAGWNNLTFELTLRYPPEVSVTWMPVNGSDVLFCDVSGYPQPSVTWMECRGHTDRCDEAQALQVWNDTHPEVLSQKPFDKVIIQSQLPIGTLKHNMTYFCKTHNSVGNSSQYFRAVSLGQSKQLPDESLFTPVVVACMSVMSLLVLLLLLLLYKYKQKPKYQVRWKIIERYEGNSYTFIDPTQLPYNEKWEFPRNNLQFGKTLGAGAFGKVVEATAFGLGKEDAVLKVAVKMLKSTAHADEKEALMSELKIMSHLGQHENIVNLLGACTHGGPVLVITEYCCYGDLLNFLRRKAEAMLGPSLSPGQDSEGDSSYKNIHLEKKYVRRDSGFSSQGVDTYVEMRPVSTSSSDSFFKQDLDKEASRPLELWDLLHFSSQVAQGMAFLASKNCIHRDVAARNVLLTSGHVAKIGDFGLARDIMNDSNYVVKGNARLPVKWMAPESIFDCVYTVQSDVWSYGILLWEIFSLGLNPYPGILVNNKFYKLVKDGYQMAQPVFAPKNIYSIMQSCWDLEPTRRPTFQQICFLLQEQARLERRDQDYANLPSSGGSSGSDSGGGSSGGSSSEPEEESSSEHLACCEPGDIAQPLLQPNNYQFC

[8] = Inhibition of BCR-CSF1R (unknown origin) expressed in mouse BaF3 cells assessed as inhibition of IL3-dependent cell proliferation incubated for 3 days by ATPlite 1step Luminescence Assay reagent based assay; conditions: Homo sapiens, BaF3, 72 h
[9] = test system: Mus musculus; assay: Antialzheimer activity in wildtype mouse assessed as number of Iba positive cells per FOV in thalamus at 1200 ppm administered as rodent chow starting from 1.5 months and measured after 4 months (reference value: 232 to 320); type: functional; conditions: route po, time 2.5 months, 1825 h
[10] = target: Mitogen-activated protein kinase kinase kinase kinase 4 (Homo sapiens, UniProt O95819); assay: Inhibition of MAP4K4 (unknown origin)
Sequence of Mitogen-activated protein kinase kinase kinase kinase 4 (O95819 whole entry): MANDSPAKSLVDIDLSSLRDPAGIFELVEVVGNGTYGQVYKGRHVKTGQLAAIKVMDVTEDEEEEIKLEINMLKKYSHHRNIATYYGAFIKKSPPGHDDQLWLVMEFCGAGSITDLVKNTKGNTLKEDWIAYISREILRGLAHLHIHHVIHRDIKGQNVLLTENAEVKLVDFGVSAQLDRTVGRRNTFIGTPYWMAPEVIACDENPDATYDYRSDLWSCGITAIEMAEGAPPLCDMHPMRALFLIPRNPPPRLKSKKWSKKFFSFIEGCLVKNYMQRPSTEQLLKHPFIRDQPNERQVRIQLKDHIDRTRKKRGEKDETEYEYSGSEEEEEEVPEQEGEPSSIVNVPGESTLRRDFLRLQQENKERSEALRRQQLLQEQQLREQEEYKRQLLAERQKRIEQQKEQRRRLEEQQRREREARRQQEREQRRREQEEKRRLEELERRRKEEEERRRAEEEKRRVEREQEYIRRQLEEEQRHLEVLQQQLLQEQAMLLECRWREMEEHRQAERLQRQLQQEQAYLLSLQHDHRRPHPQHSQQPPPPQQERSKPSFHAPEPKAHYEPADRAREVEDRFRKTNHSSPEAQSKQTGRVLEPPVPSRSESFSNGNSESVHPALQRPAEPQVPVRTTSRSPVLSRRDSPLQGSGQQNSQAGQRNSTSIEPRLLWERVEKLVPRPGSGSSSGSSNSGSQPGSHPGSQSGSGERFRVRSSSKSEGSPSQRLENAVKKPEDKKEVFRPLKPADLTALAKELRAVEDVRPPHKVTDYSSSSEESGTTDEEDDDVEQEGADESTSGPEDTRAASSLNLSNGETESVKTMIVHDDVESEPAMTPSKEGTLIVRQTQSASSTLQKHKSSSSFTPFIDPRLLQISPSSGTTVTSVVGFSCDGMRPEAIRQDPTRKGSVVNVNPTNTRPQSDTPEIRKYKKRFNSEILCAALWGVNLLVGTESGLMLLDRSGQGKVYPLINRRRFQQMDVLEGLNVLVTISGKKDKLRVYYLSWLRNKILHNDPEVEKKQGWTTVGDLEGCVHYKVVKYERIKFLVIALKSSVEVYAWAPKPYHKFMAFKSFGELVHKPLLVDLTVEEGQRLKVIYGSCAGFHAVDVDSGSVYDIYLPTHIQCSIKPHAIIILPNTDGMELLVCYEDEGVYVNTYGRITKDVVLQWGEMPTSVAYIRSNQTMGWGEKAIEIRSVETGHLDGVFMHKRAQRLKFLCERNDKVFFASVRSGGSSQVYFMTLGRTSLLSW

[11] = Inhibition of BCR-KIT (unknown origin) expressed in mouse BaF3 cells assessed as inhibition of BCR-KIT dependent cell proliferation incubated for 3 days by ATPlite 1step Luminescence Assay reagent based assay; conditions: Homo sapiens, BaF3, 72 h
[12] = Inhibition of BCR-CSF1R (unknown origin) expressed in mouse BaF3 cells assessed as inhibition of BCR-CSF1R dependent cell proliferation incubated for 3 days by ATPlite 1step Luminescence Assay reagent based assay; conditions: Homo sapiens, BaF3, 72 h
[13] = test system: Brain; assay: Drug penetration in mouse brain; type: ADME, tissue-based; conditions: in vivo
[14] = target: Casein kinase I isoform delta (Homo sapiens, UniProt P48730); assay: Inhibition of CSNK1D (unknown origin)
Sequence of Casein kinase I isoform delta (P48730 whole entry, canonical isoform): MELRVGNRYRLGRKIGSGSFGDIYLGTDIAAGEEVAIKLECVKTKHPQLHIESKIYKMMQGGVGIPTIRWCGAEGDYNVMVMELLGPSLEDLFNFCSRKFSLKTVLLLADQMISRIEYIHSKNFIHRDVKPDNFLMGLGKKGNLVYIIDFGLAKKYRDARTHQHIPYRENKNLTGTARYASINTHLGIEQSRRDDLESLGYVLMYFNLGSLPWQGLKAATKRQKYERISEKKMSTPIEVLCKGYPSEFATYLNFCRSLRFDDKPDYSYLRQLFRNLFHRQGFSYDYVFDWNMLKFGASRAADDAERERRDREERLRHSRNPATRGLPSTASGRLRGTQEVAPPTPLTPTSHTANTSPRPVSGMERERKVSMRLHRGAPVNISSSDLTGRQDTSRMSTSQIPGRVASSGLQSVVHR

[15] = Effect on Chrm3 gene expression in wildtype mouse hippocampus assessed as percent change in Reads Per kilo base per Million mapped reads at 1200 ppm administered as rodent chow starting from 1.5 months and measured after 7 months by RNA-Seq analysis (reference value: 85.337 to 114.189 %); type: functional; conditions: route po, time 5.5 months, 4015 h
How it was run: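 WT and 5xFAD mice were treated with 1200 ppm PLX5622 chow or control chow from 1.5 to 7 months of age. Brains were microdissected into cortex, hippocampus and thalamus, and RNA was extracted from tissue powder. Whole-transcriptome RNA-Seq libraries were sequenced, with n = 4 per group per region (48 samples).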

[16] = target: Serine/threonine-protein kinase D1 (Homo sapiens, UniProt Q15139); assay: Inhibition of PRKD1 (unknown origin)
Sequence of Serine/threonine-protein kinase D1 (Q15139 whole entry): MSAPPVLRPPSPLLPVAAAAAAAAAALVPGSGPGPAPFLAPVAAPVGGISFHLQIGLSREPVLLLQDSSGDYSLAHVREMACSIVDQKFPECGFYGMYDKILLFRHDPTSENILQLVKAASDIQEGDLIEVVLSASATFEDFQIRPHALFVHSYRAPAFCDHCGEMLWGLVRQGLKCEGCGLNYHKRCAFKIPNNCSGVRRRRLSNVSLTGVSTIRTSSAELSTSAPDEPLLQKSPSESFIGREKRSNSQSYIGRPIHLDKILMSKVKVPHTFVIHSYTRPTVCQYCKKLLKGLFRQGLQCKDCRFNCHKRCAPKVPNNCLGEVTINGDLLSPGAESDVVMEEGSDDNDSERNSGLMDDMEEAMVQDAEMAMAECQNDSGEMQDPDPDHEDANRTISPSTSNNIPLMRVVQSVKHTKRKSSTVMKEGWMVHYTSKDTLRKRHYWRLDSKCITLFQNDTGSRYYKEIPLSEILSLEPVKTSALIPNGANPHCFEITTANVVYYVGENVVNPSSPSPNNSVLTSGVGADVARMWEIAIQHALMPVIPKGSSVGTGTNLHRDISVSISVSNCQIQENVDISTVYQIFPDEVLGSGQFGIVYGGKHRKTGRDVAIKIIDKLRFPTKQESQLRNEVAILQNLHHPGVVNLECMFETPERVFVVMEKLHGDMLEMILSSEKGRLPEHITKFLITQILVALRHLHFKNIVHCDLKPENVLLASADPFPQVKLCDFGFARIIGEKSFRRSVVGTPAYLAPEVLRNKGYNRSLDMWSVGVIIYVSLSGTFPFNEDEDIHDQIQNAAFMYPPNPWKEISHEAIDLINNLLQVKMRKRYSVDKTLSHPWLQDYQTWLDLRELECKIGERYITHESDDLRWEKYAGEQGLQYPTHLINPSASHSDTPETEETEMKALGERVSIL

[17] = Effect on Cst7 gene expression in wild type mouse thalamus at 1200 ppm administered as rodent chow starting from 1.5 months and measured after 7 months by RNA-Seq analysis (reference value: 0 to 1.803 RPKM); type: functional; conditions: route po, time 5.5 months, 4015 h
[18] = test system: Mus musculus; assay: Antialzheimer activity in 5XFAD mouse assessed as number of S100bteta positive cells per FOV in somatosensory cortex at 1200 ppm administered as rodent chow for 10 to 24 weeks by immunolabelling based confocal microscopic analysis (reference value: 283 to 357); type: functional; conditions: route po, time 10-24 weeks
[19] = Prevention of Dync1i1 gene downregulation in 5XFAD mouse hippocampus assessed as percent change in Reads Per kilo base per Million mapped reads at 1200 ppm administered as rodent chow starting from 1.5 months and measured after 7 months by RNA-Seq analysis (reference value: 65.184 to 88.242 %); type: functional; conditions: route po, time 5.5 months, 4015 h
[20] = test system: Mus musculus; assay: Antialzheimer activity in 5XFAD mouse assessed as reduction in plaque pathology in […] cortex at 600 ppm administered as rodent chow starting from 1.5 months and measured after 5 months by immunolabeling based confocal microscopic analysis; type: functional, organism-based; conditions: route po, time 3.5 months
How it was run: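 5xFAD mice received 600 ppm PLX3397 in AIN-76A chow from 1.5 to 5 months of age. Brain sections were stained with Thio-S for dense-core plaques and immunolabeled for IBA1, then examined by confocal microscopy.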

**Q.** Which Activity [1] does the source give for `COc1ncc(F)cc1CNc1ccc(Cc2c[nH]c3ncc(C)cc23)c(F)n1` [PLX-5622] here?
**A.** Its Activity is 0 pg.

**Q.** And the Papp [2]?
**A.** The Papp was 12.2 ×10⁻⁶ cm/s.

**Q.** And the pKa [3]?
**A.** The pKa was 4.14.

**Q.** What about the IC50 [4] of the same compound?
**A.** Its IC50 is > 10000 nM.

**Q.** What about the IC50 [5] of the same compound?
**A.** The IC50 was > 1000 nM.

**Q.** What about the logD [6] of the same compound?
**A.** Its logD is 3.92.

**Q.** And the Activity [7]?
**A.** The Activity was 108.

**Q.** And the IC50 [8]?
**A.** Its IC50 is > 10000 nM.

**Q.** And the Activity [9]?
**A.** Its Activity is 0.

**Q.** What about the IC50 [10] of the same compound?
**A.** Its IC50 is > 1000 nM.

**Q.** What about the IC50 [11] of the same compound?
**A.** The IC50 was 2700 nM.

**Q.** What about the IC50 [12] of the same compound?
**A.** Its IC50 is 17 nM.

**Q.** And the Drug uptake [13]?
**A.** Its Drug uptake is ~ 20%.

**Q.** What about the IC50 [14] of the same compound?
**A.** Its IC50 is > 1000 nM.

**Q.** What about the Activity [15] of the same compound?
**A.** Its Activity is 79.458%.

**Q.** And the IC50 [16]?
**A.** Its IC50 is > 1000 nM.

**Q.** And the Activity [17]?
**A.** Its Activity is 0 RPKM.

**Q.** What about the Activity [18] of the same compound?
**A.** The Activity was 307.

**Q.** And the Activity [19]?
**A.** Its Activity is 89.818%.

**Q.** With `FC(F)(F)c1ccc(CNc2ccc(Cc3c[nH]c4ncc(Cl)cc34)cn2)cn1` [PEXIDARTINIB] as the compound, how does the Papp [2] read?
**A.** Its Papp is 1.4 ×10⁻⁶ cm/s.

**Q.** And the pKa [3]?
**A.** Its pKa is 5.2.

**Q.** What about the IC50 [4] of the same compound?
**A.** The IC50 was > 10000 nM.

**Q.** And the logD [6]?
**A.** The logD was 3.35.

**Q.** And the IC50 [8]?
**A.** The IC50 was > 10000 nM.

**Q.** And the Activity [20]?
**A.** Its Activity is “Active”.

**Q.** And the IC50 [11]?
**A.** The IC50 was 110 nM.

**Q.** What about the IC50 [12] of the same compound?
**A.** Its IC50 is 9 nM.

**Q.** And the Drug uptake [13]?
**A.** Its Drug uptake is ~ 5%.
